# A selection: hits, their analogues and other compounds. The true share with any hit is near 3.1%.
# KCNQ1 inh – blocks the human KCNQ1 potassium channel | CHO-K1 KCNQ1, FluxOR thallium flux fluorescence; stronger effect = higher value | hit rate 1.3% among 310,000 | AID 2642 | B-score at 10 µM | P51787;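 active means compounds whose thallium flux B-score, printed positive for inhibition, exceeds three library SD while starting fluorescence stays within three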;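 further: channel opened by potassium depolarization with thallium stimulus after 20 min compound exposure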
# KCNK3 block – human KCNK3 channel inhibition, primary screen; CHO-KCNK3 thallium flux, FluxOR fluorescence; stronger effect = lower value; B-score at 10 µM; hit rate 0.84% among 340,000;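 active means B-score under library mean minus 4 SD, starting fluorescence ratio at most library mean plus 5 SD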;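 further: more negative B-score means stronger inhibition of thallium flux through KCNK3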
# Target sequence (O14649 whole entry, looked up): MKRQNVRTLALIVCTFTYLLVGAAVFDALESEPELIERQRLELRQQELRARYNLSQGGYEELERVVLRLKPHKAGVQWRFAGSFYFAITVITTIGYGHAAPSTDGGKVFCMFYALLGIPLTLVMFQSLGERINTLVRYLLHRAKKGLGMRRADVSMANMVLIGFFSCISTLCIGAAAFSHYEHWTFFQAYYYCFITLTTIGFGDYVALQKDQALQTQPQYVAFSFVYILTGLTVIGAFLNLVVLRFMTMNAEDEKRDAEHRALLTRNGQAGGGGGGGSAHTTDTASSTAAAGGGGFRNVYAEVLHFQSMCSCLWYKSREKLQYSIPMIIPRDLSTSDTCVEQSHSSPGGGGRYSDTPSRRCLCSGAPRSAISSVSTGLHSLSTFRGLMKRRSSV
# KCNQ1 act – human KCNQ1 channel potentiation or activation; B-score at 10 µM; CHO-K1 KCNQ1, thallium flux FluxOR fluorescence; stronger effect = higher value; hit rate 0.35% among 310,000; P51787;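 active means fluorescence ratio B-score, a plate-corrected score, at least three library SD, with initial intensity B-score within 5 SD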
#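 Test system: CHO-K1 cells stably expressing KCNQ1 / Medium: assay buffer / Also added: depolarizing K+/Tl+ stimulus, K2SO4 and Tl2SO4 each 12.5 mM in 5x stock / Incubation: 90 min dye loading and 20 min compound exposure, both at room temperature / Signal: thallium influx via FluxOR fluorescence, kinetic imaging / Evaluation: B score of baseline-normalized fluorescence ratio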
# KCNK9 block – inhibitors of human KCNK9 two-pore domain potassium channel. Q9NPC2. HEK293 KCNK9, FluxOR thallium flux fluorescence; stronger effect = lower value. B-score at 10 µM. hit rate 1.2% among 310,000. AID 488922;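 active means ratio B-score over 3 SD below the library mean, with starting fluorescence within 5 SD of its mean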;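 further: negative B-score means less thallium flux so channel inhibition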
# hERG rescue – compounds protecting human hERG from proarrhythmic drug block; Q12809; CHO-hERG, FluxOR thallium flux, dofetilide IC70 present; activation (rescue from dofetilide block), less the hit threshold, % at 10 µM; hit rate 0.51% among 310,000; AID 1511;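 active means activation above the mean of controls blocked by dofetilide plus 5 SD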;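 further: thallium influx through hERG after potassium depolarization seen as dye fluorescence rise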
# An asterisk follows results filed as active; i = inactive; · = not tested or not shown.
SMILES,KCNQ1 inh,KCNK3 block,KCNQ1 act,KCNK9 block,hERG rescue
O=[N+]([O-])/C=C/c1cc2ccccc2[nH]1,6*,i,i,i,-9
Cc1cnc(CNC(=O)CC2C(=O)NCCN2Cc2cccc(F)c2F)cn1 (stereo unspecified),i,i,i,i,-11
COc1ccc(C(=O)CC(=O)C(=O)Nc2ccccc2)cc1,i,i,i,i,5.0*
O=c1c2cc(Cl)ccc2[nH]c(=S)n1Cc1cccs1,i,i,8*,i,3
O=C(Nc1ccc([N+](=O)[O-])cc1)/C(=C/c1cccc([N+](=O)[O-])c1)NC(=O)C1CCCCC1,i,i,i,-6.9*,-4
CCCN(CCC)S(=O)(=O)c1ccc(C(=O)Nc2ccc(S(=O)(=O)Nc3nnc(CC)s3)cc2)cc1,i,i,i,i,-9
CCCc1noc2c1/C(=N\O)CC(CC(C)SCC)C2 (stereo unspecified),i,i,i,-7*,-4
COC(=O)[C@H](C)NC(=O)Nc1cc(Cl)ccc1C,i,i,13*,i,1
COc1ccc(S(=O)(=O)Nc2ccccc2C(=O)N2CCOCC2)cc1Cl,i,i,i,i,-13
CC(C)Oc1ccc(C(=O)Nc2ccc(S(=O)(=O)N3CCN(C)CC3)cc2)cc1,i,i,i,-7.3*,-11
O=c1c2ccccc2n(CC(O)CN2CCCCC2)c2ccccc12 (stereo unspecified),i,i,i,-8.1*,-5
CC(NC(=O)N1CCN(c2ccccc2F)CC1)c1ccc(F)c(F)c1 (stereo unspecified),i,i,i,i,-10
COc1ccc(/C=C/C(=O)c2ccc(NC(=O)c3cccs3)cc2)cc1OC,i,i,i,i,8.9*
O=C(c1cc2nc(-c3ccc(Cl)cc3)cc(C(F)(F)F)n2n1)N1CCOCC1,i,i,i,i,46*
CC(C)(C)CN1CCN(Cc2c[nH]c3ccccc23)CC1CCO (stereo unspecified),i,i,i,i,3
O=c1c2cccnc2n(-c2ccccc2)n1Cc1c(Cl)cccc1Cl,i,i,i,i,-3
COC(=O)c1cc2ccsc2n1Cc1nc(-c2cccc(Cl)c2)oc1C,i,i,i,-7.3*,-1
Cc1ccsc1/C=N/Nc1ncc(Cl)cc1Cl,6*,i,i,i,-9
Cc1nn(C)cc1/C=C/C(=O)c1ccc(O)cc1,i,i,i,i,6.2*
CCc1cccc(NC(=O)C2CCN(c3ncnc4sc(C)c(C)c34)CC2)c1,·,-11*,·,·,·
O=S(=O)(c1ccccc1)N1N=C(c2cccs2)CC1c1ccc(F)cc1 (stereo unspecified),i,i,i,i,-3
COc1cccc(-c2nn3c(-c4cc(C)[nH]n4)nnc3s2)c1,i,i,i,i,5.9*
O=C(CCN(CCO)Cc1ccccc1)Nc1ccc(Br)cc1,i,i,i,i,-8
O=[N+]([O-])c1ccc(O)c(C=Nc2ccc3c(c2)OCCO3)c1,i,i,i,i,-10
Cc1cc(Cn2nc(C(=O)NCc3cccc(C(F)(F)F)c3)cc2-c2ccccc2)on1,·,-9.7*,·,·,·
SMILES,KCNQ1 inh,KCNK3 block,KCNQ1 act,KCNK9 block,hERG rescue
COc1ccc(O)c(CN2CC3CCC(CC3)C2)c1,·,i,·,·,·
CCN(CC(=O)Nc1c(F)cccc1F)C(=O)CNC(=O)c1ccc(Br)o1,i,i,i,i,-15
C=CCOc1ccc2c(c1)C(=NO)c1cc(OCC=C)ccc1-2,i,i,i,-7.8*,-1
COc1ccc(S(=O)(=O)N2CCN(Cc3cccc(Cl)c3)CC2)cc1,i,i,i,i,-2
O=C(NCc1cccc(C(F)(F)F)c1)N1CCN(C(=O)c2ccccc2)CC1,·,i,·,·,·
CC#CC(=O)NCC1(N(C)Cc2ccccc2)Cc2ccccc2C1,i,i,i,i,-4
COc1ccccc1/C=C/C(=O)c1ccc(Cl)cc1,i,i,i,i,-10
Cn1nc(C(F)(F)F)c2cc(C(=O)Nc3ccc(F)cc3F)sc21,i,i,i,-7.2*,-5
O=c1c(-c2ccccc2)nc(-c2ccccc2)cn1O,i,i,i,i,4.9*
O=C(NN1C(=O)C2C(c3ccccc3)C=CC(c3ccccc3)C2C1=O)c1ccccc1 (stereo unspecified),i,i,i,-7.8*,8.6*
Brc1ccc2c(c1)OCCOCCOc1cc(Br)ccc1OCCOCCOCCO2,6*,i,i,-7.7*,-22
CN(CC(=O)Nc1c(Cl)cccc1Cl)C(=O)CCNS(=O)(=O)c1ccccc1C(F)(F)F,i,i,i,i,-7
O=C(/C=C/c1cn(CC(O)CN2CCCCC2)c2ccccc12)c1cccs1 (stereo unspecified),7*,i,i,i,-31
N#CC1(NC(=O)COC(=O)c2cccc(-n3cnnn3)c2)CCCCC1,i,i,i,i,-16
Cc1ccccc1-n1ncc2c1CC(C)(C)CC2NC(=O)C1=CC(=O)CC(C)(C)O1 (stereo unspecified),i,i,i,i,-9
Cc1onc(-c2ccccc2Cl)c1C(=O)N(C)C1CCCCC1,i,i,i,i,-12
CCC(C)(C)C1CCC2(CC1)NC(=O)N(CC(=O)N1CCN(C(=O)c3ccco3)CC1)C2=O (stereo unspecified),·,i,·,·,·
O=C1C(=Cc2cccn2-c2ccc(O)cc2)C(=O)c2ccccc21,i,i,i,i,4.7*
CC12CCC(=O)C=C1CCC1C2C(O)CC2(C)C(c3csc(N)n3)CCC12 (stereo unspecified),·,i,·,·,·
O=C(CN1CCN(c2ncc(C(F)(F)F)cc2Cl)CC1)N1CCN(c2ncc(C(F)(F)F)cc2Cl)CC1,i,i,i,i,-10
CCc1ccccc1N(CC(=O)NCc1ccco1)C(=O)CCC(=O)Nc1nccs1,i,i,i,i,-5
O=C(Nc1ccc(Cl)c(C(F)(F)F)c1)NC1CC2CCCC(C1)N2Cc1ccccc1 (stereo unspecified),13*,·,i,i,-30
Cc1cc(C)cc(-n2ncc3c2CCCC3NC(=O)c2csnn2)c1 (stereo unspecified),i,i,i,i,36*
CC(=O)c1ccc(NC(=O)Nc2ccc([N+](=O)[O-])cc2)cc1,7*,i,i,i,-19
N#CC1=C(N)C(C#N)(C#N)[C@H](c2ccoc2)[C@H]2CN(Cc3ccccc3)CC=C12,i,i,i,-8.8*,-30
CCCN1CCc2c(sc(NC(=O)c3ccc(S(=O)(=O)N(C)c4ccccc4)cc3)c2C(N)=O)C1,i,i,i,i,-10
Nc1ccc2c(c1)C(=O)C(=O)c1ccccc1-2,i,i,i,i,6.9*

# Compound activity as filed in PubChem BioAssay.
